Assay results as given in ChEMBL document CHEMBL4513216, “Probing the Open Global Health Chemical Diversity Library for Multistage-Active Starting Points for Next-Generation Antimalarials” (ACS Infect Dis, 2020).

Assay: Toxicity liver stage against HepG2, at 10uM
Format: cell-based
Set-up: test concentration 10 uM, cell line HepG2-A16-CD81EGFP
Settings: human, HepG2-A16-CD81EGFP cells; read-out: INHIBITION
How it was run: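 Uninfected HepG2-A16-CD81EGFP cells, 3 × 10^3 per well, 1536-well, plated on prespotted compound at 10 μM final, parasite-free screening media added to match infected plates; puromycin 10 μM positive, DMSO 0.5% negative; run in parallel with 48 h PbLuc assay at 37 °C, 5% CO2; viability by CellTiter-Glo luminescence, normalized to controls.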

| Compound | cytotoxicity at 10 µM |
| --- | --- |
| CS(=O)(=O)N1CCN(Cc2ccc(F)cc2Br)CC1 | 0.0667% |
| O=C(CC1CCC2(CC1)CCN(Cc1nccs1)CC2)N1CC=CC1 | -4.35% |
| CCc1ccc(-n2c(=O)[nH]c3nc(N4CCSCC4)ncc3c2=O)cc1 | -4.14% |
| CCN(CC)c1ncnc2c(C)nn(CC)c12 | -2.01% |
| Cc1cn[nH]c1C1COCCN1Cc1c[nH]cn1 (configuration not stated) | -1.3% |
| Cc1cccc(-c2nccnc2C2CCCN(C)C2)c1C (configuration not stated) | 5.62% |
| CC(=O)N1CCCC1c1ccc(CN2CCOCC2)cn1 (configuration not stated) | 5.83% |
| Cc1noc(C)c1-c1ccnc(C2CCN(S(=O)(=O)N(C)C)CC2)c1 | -25% |
| CNc1cncc(C2CCCN2S(=O)(=O)c2ccc(F)cc2)n1 (configuration not stated) | -3.21% |
| CC(C)C(=O)N1CCC(c2nc(O)cc(-c3ccncc3)n2)CC1 | -5.41% |
| COc1ccc(CN2CC[C@H](NC(C)=O)[C@@H](O)CC2)c(OC)c1 | -7.49% |
| CCOC(=O)[C@H]1CNC[C@@H]1C(F)(F)F | 7.06% |
| O=c1cc(CN(CCO)C2CC2)nc2ccc(Br)cn12 | 12.5% |
| CC(C)c1nn(C)c(N(C)C)c1CNC1CCCOc2ccccc21 (configuration not stated) | -13.1% |
| Cc1noc(C(C)N2CCC(c3nc4ccccc4[nH]3)CC2)n1 (configuration not stated) | -6.4% |
| COC(CNC(=O)CNC(=O)c1ccccc1)c1cccc(Cl)c1 (configuration not stated) | 5.61% |
| Cc1csc(CNCC2CCCN(C(=O)OC(C)(C)C)C2)n1 (configuration not stated) | -6.82% |
| Cc1nnc2n1CCN(CC(=O)NC(C)c1cccc3ccccc13)C2 (configuration not stated) | 7.15% |
| CCc1nc(C2CCCN(c3nccc(N4CCCC4)n3)C2)no1 (configuration not stated) | 19% |
| CCOc1cncc(N2CCOCC2)n1 | 3.18% |
| CNS(=O)(=O)c1cccc(C(C)NCc2ccc(C)o2)c1 (configuration not stated) | -3.69% |

| Compound | cytotoxicity at 10 µM |
| --- | --- |
| O=C(CCNS(=O)(=O)c1ccc(F)c(F)c1)NCc1ccoc1 | 11.2% |
| CC(C)(C)c1nnc(CNc2cc(F)ccc2OCC2CCCO2)o1 (configuration not stated) | 3.06% |
| O=C(C(CNCc1ccccc1O)c1ccccc1)N1CCOCC1 (configuration not stated) | -0.138% |
| COc1ccccc1C1(CNc2ccnc(C(=O)N(C)C)c2)CC1 | -1.67% |
| COCCNC(=O)c1cc(F)ccc1NS(C)(=O)=O | -1.23% |
| NS(=O)(=O)NCC1(c2ccccc2Br)CC1 | 2.91% |
| O=C(NCC1(Sc2ccccc2)CC1)c1ccc(=O)[nH]n1 | 1.52% |
| CC(=O)NCC1CCN(C(=O)c2c[nH]c3cc(Cl)ccc23)CC1 | 7.07% |
| COC(=O)c1cccc(NC(=O)CN2CCN(S(C)(=O)=O)CC2)c1 | 11.3% |
| O=C(NCc1ccccc1F)N1CCC(C2OCCO2)CC1 | 2.76% |
| O=C(CC1CC1)N1CCC2(CC1)CN(c1ncc(F)cn1)CCO2 | -72.8% |
| CC(C)N(C)[C@@H]1CCN(C(=O)c2ccc[nH]2)[C@H]1Cc1cnn(C)c1 | -72% |
| O=C(c1cscn1)N1CCC2(CCN(Cc3nccs3)CC2)CC1 | -71% |
| Cc1csc2ncc(-c3ccnc(N4CCN(C)CC4)n3)c(=O)n12 | 9.43% |
| CCn1ncnc1CN1CCc2[nH]cnc2C1c1ccccn1 (configuration not stated) | -9.38% |
| O=C(Cc1ccsc1)N1CCN(CCOc2ccccc2)CC1 | -4.6% |
| CC1(C)CNC(=O)c2nc(-c3n[nH]c(=O)[nH]3)[nH]c2C1 | -4.07% |
| c1cn(-c2ccc(CN3CCCC3)cc2)c(-c2cc3n(n2)CCNC3)n1 | -14.3% |
| CCN(CC)Cc1cc(C(=O)N2CC(C)(C)[C@@](C)(O)C2)c(C)o1 | 1.07% |
| O=C(O)CSc1nnc(-c2ccco2)n1-c1ccccc1C(F)(F)F | 3.41% |
| CC1(C)Cc2c(cnn2-c2cccc(F)c2)C(NC2CCSCC2)C1 (configuration not stated) | -142% |

| Compound | cytotoxicity at 10 µM |
| --- | --- |
| Cc1nn(C)cc1-c1ccnc(N(C)Cc2cccs2)n1 | 19% |
| CC(=O)N1C[C@H]2CNC[C@@]2(C(=O)NCCCOc2cccnc2)C1 | -7.52% |
| O=C1CC[C@H]2CN(Cc3ncc[nH]3)CC[C@H]2N1CC1CCNCC1 | 11.6% |
| CC(=O)N1CCN(Cc2c(C)sc3ccccc23)CC(O)C1 (configuration not stated) | 14.4% |
| Cc1ccc(-n2cc(CN3CCOCC(CN(C)C)C3)cn2)cc1C (configuration not stated) | -19.8% |
| COc1cc(F)ccc1C(C(=O)O)N(C)CCN1CCOCC1 (configuration not stated) | -12.9% |
| CN(Cc1ccc(OCC(=O)N2CCOCC2)cc1)S(C)(=O)=O | 4.64% |
| COCc1nc2ncc3c(=O)n(-c4ccc(C(C)=O)cc4)ccc3n2n1 | -7.03% |
| CCOC(=O)C1(Cc2ccccc2)CCCN(Cc2nccn2CC)C1 (configuration not stated) | 8.82% |
| CC(C)c1nccn1-c1cccc(C2CCCN(C3CCCC3)C2)n1 (configuration not stated) | 7.1% |
| Cc1cccc(C(=O)NCc2cccnc2N(C)C)n1 | 0.72% |
| CC(Nc1cccc(CN2CCOC2=O)c1)C(=O)Nc1ccccc1 (configuration not stated) | -6.42% |
| CC(O)CN1CCC(CNCc2cccc(OC(F)(F)F)c2)CC1 (configuration not stated) | -7.95% |
| O=C(CCc1nccs1)N1CCN(c2ccc(Cl)cn2)CC1 | 0.665% |
| Cc1nnc(N2CCCC(CS(N)(=O)=O)C2)c(C#N)c1C (configuration not stated) | 2.86% |
| Cc1oc(C(=O)O)cc1S(=O)(=O)Nc1ccc(Cl)c(F)c1 | -5.92% |
| CCn1c(C(=O)N2CCN(CC(C)O)CC2)cc2ccccc21 (configuration not stated) | -8.96% |
| Cc1cc(C(=O)N2CCCCC2c2nc(C)cs2)[nH]n1 (configuration not stated) | -8.13% |
| Cn1ccnc1CN1CCN(Cc2cc(C#N)ccc2F)CC1 | -4.52% |
| COc1c(CNC2CCCc3ccccc32)c(C(C)C)nn1C (configuration not stated) | -2.9% |
| Nc1nc(CN2CCCC(Cn3cncn3)C2)nc2ccccc12 (configuration not stated) | -8.21% |

| Compound | cytotoxicity at 10 µM |
| --- | --- |
| CC(C)NC(=O)CS(=O)(=O)Cc1cc(Cl)c2c(c1)OCCO2 | -4.53% |
| Cc1cnn(CC2CN(CC(=O)N(C)Cc3cccs3)CCO2)c1 (configuration not stated) | 6.28% |
| CCCc1n[nH]c(C2CN(CCCS(C)(=O)=O)CCO2)n1 (configuration not stated) | -2.38% |
| O=C(NCc1nnc2n1CCCCC2)N1CCc2sccc2C1 | 0.553% |
| COc1ccc(F)cc1C(=O)N(C)Cc1cc(C)on1 | 0.35% |
| CNCc1ccc([C@@H]2CN(C(C)=O)C[C@H]2C(=O)N(C)C)cc1 | 3% |
| CC(=O)N1[C@H](Cn2cncn2)C[C@@H]2CN(Cc3cccnc3)CC[C@@H]21 | 3.16% |
| CCOCC1CN(C(=O)c2ccncn2)Cc2cnn(CC)c21 (configuration not stated) | -68.3% |
| Cn1ccnc1CN1CCC2(CCC(=O)N2CCN2CCCC2)CC1 | -0.171% |
| c1cnc(N2CCO[C@H]3CN(CC4CC4)C[C@H]32)nc1 | 5.03% |
| CN(C)C(=O)CC1CC2(CCN(CC3CC3)CC2)c2cc(F)ccc21 (configuration not stated) | 3.37% |
| COCC1CN(CC2CC2)Cc2nccn2C1 (configuration not stated) | -76% |
| O=C(c1ccno1)N1CCc2ncnc(-c3ccncc3)c2CC1 | 6.59% |
| Cn1cc(C(=O)N2CC[C@@H]3[C@@H]2CCN3Cc2ccncc2)cn1 | -75.3% |
| c1cc(COC[C@]23COC[C@H]2CN(Cc2ccsc2)C3)ccn1 | -90.9% |
| O=C(c1ccncc1)N1CCCn2c(CN3CCCC3)nnc2C1 | -76.9% |
| Cn1nnc2c1CCN(Cc1ccncc1)C2COCC1CC1 (configuration not stated) | 5.29% |
| Cc1ccc(N2CCC3(CCN(C(=O)N(C)C)CC3)CC2)nn1 | 5.73% |
| COc1ccc(N2CCN(C(=O)C3[C@H]4CNC[C@@H]34)CC2(C)C)cc1 (some centres not stated) | 12.1% |
